Test results reported in ChEMBL document CHEMBL1687742, “Candida albicans and Staphylococcus aureus form polymicrobial biofilms: effects on antimicrobial resistance” (2009).
The source made the active and inactive calls. No cut-off for these calls is given here.

Legend:
Staphylococcus aureus [1] = assay: Antibacterial activity against 10^7 CFU/ml Staphylococcus aureus ATCC 29523 monomicrobial biofilms assessed as log reduction in bacterial viability at 800 ug/mL after 24 hrs in presence of amphotericin B by CFU assay in presence of 50% bovine serum; assay type: functional
Summary of the method: (§1)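 Biofilms were formed in 96-well tissue culture-treated plates in 50% BS with C. albicans (10⁶ CFU/ml) and/or S. aureus (10⁷ CFU/ml) for 24 h at 37°C. They were washed three times in PBS. Vancomycin, Amp B or both were added from DMSO stocks diluted in 50% BS, and biofilms were incubated a further 24 h. Cells were sonicated, tenfold-diluted and counted as CFU on selective agar. Duplicates; averages of two experiments.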

Candida albicans [2] = assay: Antifungal activity against Candida albicans SC5314 monomicrobial biofilms assessed as fungal viability after 24 hrs by CFU assay in presence of 50% bovine serum; assay type: functional, organism-based; summary of the method: as §1
Staphylococcus aureus [3] = assay: Antibacterial activity against 10^7 CFU/ml Staphylococcus aureus ATCC 29523 polymicrobial biofilms grown in presence of Candida albicans SC5314 assessed as bacterial viability after 24 hrs in presence of amphotericin B by CFU assay in presence of 50% bovine serum; assay type: functional, organism-based; summary of the method: as §1
Staphylococcus aureus [4] = assay: Antibacterial activity against 10^7 CFU/ml Staphylococcus aureus ATCC 29523 polymicrobial biofilms grown in presence of Candida albicans SC5314 assessed as bacterial viability at 1600 ug/mL after 24 hrs in presence 50% bovine serum by CFU assay; assay type: functional, organism-based; summary of the method: as §1
Staphylococcus aureus [5] = assay: Antibacterial activity against 10^7 CFU/ml Staphylococcus aureus ATCC 29523 polymicrobial biofilms grown in presence of Candida albicans biofilm matrix assessed as reduction in bacterial viability at 1.582 to 1600 ug/mL after 24 hrs in presence 50% bovine serum by CFU assay; assay type: functional, organism-based
Summary of the method: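 Matrix came from 24-h C. albicans biofilms in 50% BS. It was scraped, sonicated, centrifuged three times at 12,000 × g and treated with Amp B 20 μg/ml. S. aureus (10⁷ CFU/ml) plus matrix in 50% BS was grown in 96-well plates for 24 h at 37°C, washed, then exposed to vancomycin for 24 h. Washed cells were counted as CFU. Duplicates; two independent experiments.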

Staphylococcus aureus [6] = assay: Antibacterial activity against Staphylococcus aureus ATCC 29523 […] polymicrobial biofilms grown in presence of Candida albicans SC5314 assessed as bacterial viability after 24 hrs in presence 50% bovine serum by CFU assay; assay type: functional, organism-based
Staphylococcus aureus [7] = assay: Antibacterial activity against 10^7 CFU/ml Staphylococcus aureus ATCC 29523 polymicrobial biofilms grown in presence of Candida albicans SC5314 assessed as log reduction in bacterial viability at 800 ug/mL after 24 hrs in presence of amphotericin B by CFU assay in presence of 50% bovine serum; assay type: functional; summary of the method: as §1
Candida albicans [8] = assay: Antifungal activity against Candida albicans SC5314 polymicrobial biofilms grown in presence of sStaphylococcus aureus ATCC 29523 assessed as fungal viability after 24 hrs by CFU assay in presence of 50% bovine serum; assay type: functional, organism-based; summary of the method: as §1
Staphylococcus aureus [9] = assay: Antibacterial activity against 10^7 CFU/ml Staphylococcus aureus ATCC 29523 polymicrobial biofilms grown in presence of 10^6 CFU/mL Candida albicans SC5314 assessed as bacterial viability at 800 ug/mL after 24 hrs by Transwell assay; assay type: functional, organism-based
Summary of the method: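 S. aureus (10⁷ CFU/ml) went in the bottom well and C. albicans (10⁶ CFU/ml) on a 0.4-μm PET Transwell insert, 24 h at 37°C. After PBS washing, vancomycin 800 μg/ml (diluted in 50% BS) went to the bottom well and Amp B to the insert, for 24 h at 37°C. CFU were counted in both compartments, with no-insert controls. Duplicates; averages of two experiments.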

Staphylococcus aureus [10] = assay: Antibacterial activity against 10^7 CFU/ml Staphylococcus aureus ATCC 29523 monomicrobial biofilms assessed as bacterial viability after 24 hrs by CFU assay in presence of 50% heat inactivated bovine serum; assay type: functional, organism-based
Staphylococcus aureus [11] = assay: Antibacterial activity against 10^7 CFU/ml Staphylococcus aureus ATCC 29523 monomicrobial biofilms assessed as bacterial viability after 24 hrs by CFU assay in presence of 50% bovine serum; assay type: functional, organism-based; summary of the method: as §1
Candida albicans [12] = assay: Antifungal activity against Candida albicans SC5314 planktonic polymicrobial biofilms grown in presence of Staphylococcus aureus ATCC 29523 assessed as […] viability after 24 hrs in presence 50% bovine serum by CFU assay; assay type: functional, organism-based
Summary of the method: (§2)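 C. albicans SC5314 at 10⁶ CFU/ml, alone or with S. aureus (10⁷ CFU/ml) for the mixed biofilm, was seeded in 50% bovine serum in tissue-culture-treated 96-well plates, 37°C, 24 h. Biofilms were PBS-washed thrice and exposed to serial antifungal concentrations diluted in 50% BS from DMSO stocks for 24 h. CFU were counted on ampicillin/erythromycin SDA after sonication. Duplicates, two experiments averaged.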

Candida albicans [13] = assay: Antifungal activity against Candida albicans SC5314 planktonic monomicrobial biofilms assessed as […] viability after 24 hrs in presence 50% bovine serum by CFU assay; assay type: functional, organism-based; summary of the method: as §2

SMILES	FC (Staphylococcus aureus [1])	growth inhibition (GI) (Candida albicans [2])	growth inhibition (GI) (Staphylococcus aureus [3])	growth inhibition (GI) (Staphylococcus aureus [4])	growth inhibition (GI) (Staphylococcus aureus [5])	growth inhibition (GI) (Staphylococcus aureus [6])	FC (Staphylococcus aureus [7])	growth inhibition (GI) (Candida albicans [8])	growth inhibition (GI) (Staphylococcus aureus [9])	growth inhibition (GI) (Staphylococcus aureus [10])	growth inhibition (GI) (Staphylococcus aureus [11])	growth inhibition (GI) (Candida albicans [12])	growth inhibition (GI) (Candida albicans [13])
CN[C@H](CC(C)C)C(=O)N[C@H]1C(=O)N[C@@H](CC(N)=O)C(=O)N[C@H]2C(=O)N[C@H]3C(=O)N[C@H](C(=O)N[C@H](C(=O)O)c4cc(O)cc(O)c4-c4cc3ccc4O)[C@H](O)c3ccc(c(Cl)c3)Oc3cc2cc(c3O[C@@H]2O[C@H](CO)[C@@H](O)[C@H](O)[C@H]2O[C@H]2C[C@](C)(N)[C@H](O)[C@H](C)O2)Oc2ccc(cc2Cl)[C@H]1O [VANCOMYCIN]	2	inactive	Active	inactive	inactive	Active	2	inactive	Active	inactive	Dose-dependent effect	–	–
C[C@@H]1[C@H](O)[C@@H](C)/C=C/C=C/C=C/C=C/C=C/C=C/C=C/[C@H](O[C@@H]2O[C@H](C)[C@@H](O)[C@H](N)[C@@H]2O)C[C@@H]2O[C@](O)(C[C@@H](O)C[C@@H](O)[C@H](O)CC[C@@H](O)C[C@@H](O)CC(=O)O[C@H]1C)C[C@H](O)[C@H]2C(=O)O	–	inactive	–	–	–	–	–	–	–	–	–	Active	Active
